Many of the other results were omitted from the sample, so hits are more common in it than they were.
Lmaj promast: reduces viability of Leishmania major promastigotes. inhibition, % at 10 µM. resazurin fluorescence viability. actives 9% (n = 200,000). AID 1063; in the data active means inhibition above about 50%;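 further: promastigotes grown with compound for 44 hours at 28 °C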
Hsp70 act: Hsp70 transcriptional activation, primary screen; HeLa Hsp70 promoter luciferase reporter, luminescence; scaled: vehicle 0, proteasome-inhibitor control 100%; activation, % at 10 µM; actives 0.04% (n = 200,000);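 active means activation above the mean across all tested compounds plus 3 SD, cutoff set per campaign, cut at about 5.5% in these data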;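 further: 100% = MG132 at 30 µM as the positive control and 0% = DMSO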
HSF-1 act: increases HSF-1 driven luciferase reporter signal. NIH3T3-HGL HSF-1 luciferase reporter, MG132, 8 h; 100% = twice DMSO control signal. activation, % at 9 µM. actives 1.7% (n = 300,000). AID 504408;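 active means mean replicate activation of at least 50% with a set share of replicates each reaching 50%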;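 further: 0% = median of the neutral control wells and 100% = twice that signal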
T cruzi repl: blocks replication of Trypanosoma cruzi; T. cruzi beta-gal in NIH3T3, luminescence, 90 h; inhibition, % (no concentration beside the values); actives 1.4% (n = 300,000);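 active means mean inhibition across valid replicates above about 55%, limit read from the data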;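 further: signal also drops with host cell toxicity which is not excluded here; 0% = plate median of DMSO wells and 100% = zero luminescence signal; higher percent means less beta-gal luminescence so fewer parasites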
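Assay system: NIH/3T3 fibroblasts plus reporter T. cruzi. Amount: NIH/3T3 cells, 5,000 per well. Buffer or medium: DMEM, 2% fetal bovine serum. Doses: compound pinned at 50 nL/well, DMSO. Schedule: ≥90 h infection period, 3 h prior cell attachment. Signal: luminescent β-galactosidase signal after 60 min lysis. Read-out: parasite load inhibition, %.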
HSF1 inhib: HSF1 inhibition; NIH3T3-HGL HSE-luciferase, MG132-induced, luminescence 8 h; active compounds read low; activity change, negative = inhibition, % at 7.5 µM (by protocol); actives 0.77% (n = 300,000);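 active means more than half of replicate wells show activity change below -50%, luminescence cut by over half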;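 further: luciferase reports HSF-1 transcriptional activity via heat shock element; 0% = median of DMSO wells and -100% = zero luminescence signal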
The depositor's hits bear a star; ? = inconclusive; . = not tested or not shown.

SMILES	Lmaj promast	Hsp70 act	HSF-1 act	T cruzi repl	HSF1 inhib
CC(/C=N/NC(=O)c1sc(N)nc1C)=C\c1ccccc1	-7.5	0.1	74.7*	-1.6	43.5
Cc1ccc(C)c(Nc2c([N+](=O)[O-])cc(C(=O)N3CC(=O)Nc4ccccc43)cc2[N+](=O)[O-])c1	96.5*	-0.2	18.7	65.7*	8.6
CC(C)CCN1CCN(Cc2cnc(-c3ccccc3)s2)CC1CCO (centres undefined)	88.0*	-0.3	-5.3	27.3	-8.1
CC(C)COc1ncnc2c1sc1nc3c(cc12)COC(C)(C)C3	.	.	32.9	-15.8	16.4
Cc1ccc(N2CC(C(=O)Nc3ncc([N+](=O)[O-])s3)CC2=O)cc1 (centres undefined)	.	.	12.6	15.7	-9.6
CS(=O)(=O)Oc1ccc2c(c1)O/C(=C\C=C\c1ccccc1)C2=O	.	.	108.6*	17.4	55.6
O=S(=O)(c1ccc(Cl)cc1)c1snnc1-c1ccccc1	100.5*	-0.1	66.4*	60.0*	32.6
Cn1c(NC(=O)/C=C\c2ccccc2)cc(=O)n(C)c1=O	-6.0	-0.2	15.2	-34.9	1.6
Cc1ccc(-c2nnn(CC(=O)N(c3ccccc3F)C(C(=O)NCC3CCCO3)c3c[nH]c4ccccc34)n2)cc1 (centres undefined)	87.9*	-0.2	16.3	41.2	10.1
O=C(Cc1ccccc1)N/N=C/c1cc(Br)c(Br)o1	-4.2	0.0	80.3*	-7.4	60.5
Brc1cccc(OCCSc2ncccn2)c1	-1.3	0.7	2.3	5.5	5.1
O=C(Nc1cccc(Cl)c1)Nc1csc([N+](=O)[O-])c1	.	.	?	63.8*	34.7
O=C(Nc1ccc([N+](=O)[O-])cc1)Nc1ccc(OC(F)F)c(Cl)c1	99.2*	-0.4	.	.	.
CCC(CC)C(=O)Nc1cccc(SC)c1	-1.7	-0.1	40.7	6.5	6.8
COc1ccc(OCC(=O)Nc2ccccc2O)cc1	-5.4	-0.3	74.5*	-33.5	34.4
CCNc1nc(C(=O)O)nc(N2CCOCC2)n1	-8.7	0.0	-34.1	-13.7	-22.2
O=C(Nc1ccc(S(=O)(=O)NCc2ccco2)cc1)c1ccc2ccccc2n1	51.8*	-0.4	0.7	20.0	13.8
O=[N+]([O-])C(/C=C(\Cl)[N+](=O)[O-])=C(N1CCCCC1)N1CCCCC1	22.9	-0.1	-7.1	60.7*	-4.4
O=c1[nH]c(Sc2ccc([N+](=O)[O-])cc2[N+](=O)[O-])nc2ccccc12	.	.	35.2	60.9*	21.9
CCOC(=O)c1c(NC(=O)COC(=O)c2nc(Cl)ccc2Cl)sc2c1CCC2	-4.4	-0.2	-0.7	5.3	-2.6
COc1ccc(CCNC(=O)C2CCC(=O)N(CC3CCCCC3)C2)cc1 (centres undefined)	.	.	32.0	1.9	-1.1
COc1cccc(/C=N/Nc2nc(Nc3ccc([N+](=O)[O-])cc3)nc(N3CCCC3)n2)c1O	100.4*	0.7	-19.9	54.9*	-19.8
O=C(O)/C=C/C(=O)Nc1ccc(C2(c3ccc(NC(=O)/C=C/C(=O)O)cc3)c3ccccc3-c3ccccc32)cc1	.	.	10.7	-4.0	-4.1
COc1ccc(C(=O)CC(=O)c2ccccc2)cc1	.	.	47.6	-1.0	23.4
CC1CCN(CCCNC(=O)c2ccc3c(=O)n(CCc4ccccc4)c(=O)[nH]c3c2)CC1	97.3*	0.0	23.0	0.8	6.5
SMILES	Lmaj promast	Hsp70 act	HSF-1 act	T cruzi repl	HSF1 inhib
N#Cc1nc(Cl)c(Cl)c(NN)c1Cl	.	.	6.9	-13.6	1.7
O=C(NC(=S)N1CCN(c2ccc(Cl)cc2[N+](=O)[O-])CC1)c1cccs1	75.2*	-0.6	-67.8	27.8	-65.6*
COc1ccccc1NC(=O)c1cc(OC)c(OC)cc1[N+](=O)[O-]	0.2	-0.2	9.4	-1.4	4.5
CC(=O)N(Cc1ccc(F)cc1)C1=C(NCc2ccccc2)C(=O)c2ccccc2C1=O	100.5*	-0.1	42.8	67.1*	28.8
Cc1ccc2c(c1)c1c(n2CC(O)CNC(C)(C)C)CCCC1 (centres undefined)	81.6*	-0.2	.	.	.
Cc1ccc(S(=O)(=O)CCC(=O)OCc2ccc(Cl)cc2)cc1	54.8*	-0.6	-0.7	-28.6	-14.8
CCOC(=O)c1c(NC(=O)CN2CCN(C)CC2)sc(C(=O)Nc2ccccc2)c1C	99.5*	0.0	27.4	18.3	12.7
S=c1[nH]nc(COc2ccccc2)n1/N=C/C=C/c1ccccc1	-6.1	-0.1	0.3	-3.5	1.0
O=C(CN(C(=O)CNC(=O)c1cccs1)c1ccccc1)NC1CCCCC1	.	.	5.3	6.2	-8.7
O=C(COC(=O)c1cccc(Cl)c1)Nc1cc(Cl)ccc1Oc1ccccc1	-3.8	-0.4	16.4	-0.2	-3.9
